According to ChEMBL document CHEMBL1157851, “Design and synthesis of novel 3,4-disubstituted pyrazoles for nanomedicine applications against malignant gliomas” (Eur J Med Chem, 2010):

Experiment: Cytotoxicity against human U87MG cells after 24 hrs by MTT assay
Assay type: functional, cell-based, U-87MG ATCC
Conditions: U-87 MG
Summary of the method: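 U87MG human glioblastoma cells were grown in EMEM with 10% FBS and 1% penicillin–streptomycin at 37 °C under humidified 5% CO₂, then seeded at 2 × 10³ cells/well. At about 50% confluence, cells were exposed to compounds at various concentrations (10 mmol/L DMSO stocks; DMSO control) for 24 h. MTT was then added for 3 h at 37 °C, formazan was dissolved in DMSO, and A540 was read. IC50 values are means of three experiments.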

SMILES | IC50
COc1ccccc1C(=O)Nc1cn(-c2ccccc2)nc1-c1ccccc1 | 81 µM
Cn1cc(NC(=O)CCCCCCCCCCCN)c(-c2ccccn2)n1 | 90 µM
Cn1cc(NC(=O)CCCCCCCCCCO)c(-c2ccccn2)n1 | > 150 µM
COc1ccccc1C(=O)Nc1cn(C)nc1-c1ccccn1 | 130 µM
CCCCCCCCCCCC(=O)Nc1cn(C)nc1-c1ccccn1 | > 150 µM
C[C@H](N)C(=O)Nc1cn(C)nc1-c1ccccn1 | > 150 µM
Cn1cc(NC(=O)CCCCCCCCCCS)c(-c2ccccn2)n1 | > 150 µM
O=C(CCCCCCCCCCO)Nc1cn(-c2ccccc2)nc1-c1ccccc1 | > 150 µM
Cn1cc(NC(=O)c2ccccc2)c(-c2ccccn2)n1 | > 150 µM
CCCCCCCCCCCC(=O)Nc1cn(-c2ccccc2)nc1-c1ccccc1 | 81 µM
C[C@H](N)C(=O)Nc1cn(-c2ccccc2)nc1-c1ccccc1 | > 150 µM
O=C(CCCCCCCCCCS)Nc1cn(-c2ccccc2)nc1-c1ccccc1 | 90 µM
NCCCCCCCCCCCC(=O)Nc1cn(-c2ccccc2)nc1-c1ccccc1 | 77 µM
O=C(Nc1cn(-c2ccccc2)nc1-c1ccccc1)c1ccccc1 | > 150 µM
